The list is not random: actives were taken first. Their share in the collection is about 3.7%.
Exocytosis inh = blocks lytic granule exocytosis | inhibition, % at 10 µM | AID 651702 | 360,000 compounds, 0.66% hits | TALL-104 LAMP-1 surface exposure, flow cytometry; cells stimulated with thapsigargin and PMA;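 active means inhibition above about 55%, limit read from the data; inconclusive means no clear call, values can overlap the other calls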
Myeloid diff 2 = compounds promoting myeloid differentiation. ER-HoxA9 myeloid progenitors, lysozyme-GFP differentiation, flow cytometry. calls only at 10 µM. 360,000 compounds, 1% hits. AID 624256;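 active means normalized GFP-positive differentiation at or above the plate's own cutoff, the solvent-only control mean plus 3 SD; inconclusive means no clear call, values can overlap the other calls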;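 further: cells exposed to compound for four days before flow analysis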
EBI2 antag = antagonists of human EBI2 receptor. EBI2 beta-arrestin recruitment, luminescence, 7a,25-OHC stimulated. inhibition, % at 5 µM. 360,000 compounds, 0.81% hits; in the data active means inhibition above about 38%;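 further: enzyme fragment complementation signal reports receptor beta-arrestin coupling in cells; 0% = agonist plus DMSO wells and 100% = wells without agonist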
Target sequence (P32249 whole entry, looked up, the tested form may be a part): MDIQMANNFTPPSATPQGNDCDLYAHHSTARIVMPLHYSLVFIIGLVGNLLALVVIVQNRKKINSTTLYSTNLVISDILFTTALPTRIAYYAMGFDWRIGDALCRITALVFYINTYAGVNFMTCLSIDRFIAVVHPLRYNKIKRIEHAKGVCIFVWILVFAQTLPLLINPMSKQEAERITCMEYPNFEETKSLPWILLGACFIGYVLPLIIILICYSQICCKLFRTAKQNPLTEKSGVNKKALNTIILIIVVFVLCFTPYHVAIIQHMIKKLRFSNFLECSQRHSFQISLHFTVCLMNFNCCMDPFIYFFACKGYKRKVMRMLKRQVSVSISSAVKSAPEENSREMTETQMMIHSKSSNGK
MC4R antag cAMP = human MC4R antagonism in cAMP assay; MC4R-expressing cells, MTII-stimulated cAMP, LANCE TR-FRET; P32245; 360,000 compounds, 0.48% hits; inhibition, % at 6.5 µM;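 active means inhibition above its plate's cutoff, the mean of tested wells on that plate plus 3 SD, cut at about 29% in these data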;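 further: 0% = Melanotan II alone and 100% = Melanotan II plus saturating MCL0020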
Target sequence (P32245 whole entry, looked up): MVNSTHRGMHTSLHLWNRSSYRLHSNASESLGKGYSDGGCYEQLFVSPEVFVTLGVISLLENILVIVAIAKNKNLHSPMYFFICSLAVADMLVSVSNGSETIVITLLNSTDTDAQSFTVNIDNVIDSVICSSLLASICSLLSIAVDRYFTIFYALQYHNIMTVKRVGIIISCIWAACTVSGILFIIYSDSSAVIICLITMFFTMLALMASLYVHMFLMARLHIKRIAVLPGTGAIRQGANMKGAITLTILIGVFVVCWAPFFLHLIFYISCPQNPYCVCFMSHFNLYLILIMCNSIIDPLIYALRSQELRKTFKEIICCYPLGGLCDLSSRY
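Material: U2OS-MC4R stable cell line | Reagent: Melanotan II challenge after compound preincubation | Doses: One concentration, 6.5 µM nominal | Incubation: 30-min compound preincubation, 1-h Melanotan II challenge, 1-h detection, room temperature | Signal: TR-FRET cAMP assay | Replicates: One well per compound, no replicates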
MC4R barr agon = activates human MC4R beta-arrestin recruitment | P32245 | U2OS MC4R beta-arrestin complementation, luminescence; percent of melanotan II response, DMSO zero | activation, % at 8.9 µM | 360,000 compounds, 0.98% hits | AID 540308;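 active means activation above a per-plate cutoff, the mean activation of sample wells on that plate plus 3 SD, cut at about 8% in these data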
cAMP nonselect = nonselective cAMP signaling inhibitor, MC4R antagonist counter-screen. 1,600 compounds, 26% hits. AID 602193. shares compounds with MC4R antag cAMP. inhibition, % at 6.5 µM. parental U2OS, forskolin cAMP, LANCE TR-FRET;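 active means mean inhibition over triplicates above the low-control well mean plus 3 SD, set per campaign, cut at about 13% in these data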;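 further: signal is single emission at 671 nm which falls as cellular cAMP rises; 0% = forskolin-stimulated wells and 100% = buffer without forskolin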
MC4R cAMP antag = human MC4R cAMP antagonism confirmation | shares compounds with MC4R antag cAMP | MC4R-expressing cells, MTII-stimulated cAMP, TR-FRET | inhibition, % at 6.5 µM | 1,600 compounds, 27% hits; in the data active means inhibition above about 29%;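 further: 0% = agonist stimulated wells alone and 100% = agonist stimulated wells plus saturating reference antagonist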
MC4R barr ag = human MC4R beta-arrestin agonism confirmation; shares compounds with MC4R barr agon; U2OS MC4R beta-arrestin recruitment, luminescence; scaled DMSO 0%, Melanotan II 100%; activation, % at 8.9 µM; 2,400 compounds, 31% hits; AID 602192;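 active means mean activation across replicates above the hit cutoff set in the earlier primary screen, cut at about 8% in these data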
MOR DOR agonist = counter-screen for MC4R agonists: agonists of mu-delta opioid heterodimer. shares compounds with MC4R barr agon. U2OS PathHunter beta-arrestin, beta-gal luminescence; percent of deltorphin B response, DMSO zero. activation, % at 9.2 µM. 2,400 compounds, 5.8% hits. AID 602194;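 active means mean activation across replicates exceeds the hit threshold derived in the earlier primary screen, cut at about 18% in these data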;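 further: 100% = deltorphin B at 0.9 µM final and 0% = DMSO alone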
Numbers without * were called inactive; i = inactive; ? = inconclusive; / = not tested or not shown.

SMILES | Exocytosis inh | Myeloid diff 2 | EBI2 antag | MC4R antag cAMP | MC4R barr agon | cAMP nonselect | MC4R cAMP antag | others
CCOC(=O)c1c(NC(=S)Nc2ccc(C)cc2)sc2c1CCC2 | -5.4 | i | 4.6 | 3.9 | 3.3 | / | /
CNC(=O)c1ccsc1NC(=O)CCS(=O)(=O)c1ccc(F)cc1 | -3.1 | i | -16.7 | 4.2 | -3.5 | / | /
CCC(=O)N(CC(=O)Nc1sc(C)c(C)c1C(N)=O)C1CCCC1 | -0.2 | i | -13.7 | 29.4* | -1.0 | -3.3 | -17.5
CCCC(=O)NC1=C(Cl)C(=O)c2ccccc2C1=O | 33.3 | ? | -31.3 | 92.8* | -1.3 | 78.4* | 106.2*
COc1cccc(N2C(=O)CC(Sc3nc(C)cc(C)n3)C2=O)c1 (centres undefined) | -13.3 | i | 1.0 | -6.5 | -2.1 | / | /
C/C(=N\Nc1ccc(C(=O)O)cc1)c1ccc(-n2ccnc2)cc1 | 0.1 | i | -0.1 | -5.1 | -2.0 | / | /
CC12CN3CCN(CC(C3)/C1=N\NC(=O)Nc1cccc(Cl)c1)C2 | -1.8 | i | 0.1 | -4.8 | -0.4 | / | /
Cc1ccc(NC(=O)CSc2nccn2Cc2ccccc2)cc1C | -2.7 | i | 2.9 | 10.8 | 3.0 | / | /
COc1ccccc1N(C(C)=O)C1=C(Cl)C(=O)c2ccccc2C1=O | 60.5* | / | 2.8 | 98.0* | -4.4 | 49.6* | 13.4
O=C(Nc1nc(-c2ccccn2)cs1)c1cc(Cl)ccc1[N+](=O)[O-] | 1.5 | ? | 40.4* | 29.1* | -1.4 | 32.2* | 18.2
COc1cc(C(=O)OCC(=O)Nc2cc(S(=O)(=O)N3CCOCC3)ccc2C)ccc1OCC(C)C | 1.1 | i | 9.2 | -3.5 | -1.3 | / | /
O=C(COC(=O)c1cnc(Cl)c(Cl)c1)NC1CCCCCC1 | -1.3 | i | -6.9 | 29.2* | -5.2 | 26.8* | 47.9*
O=C(Nc1ccccc1)Nc1n[nH]c2nnc(-c3ccccc3)c(-c3ccccc3)c12 | 13.5 | i | -6.9 | 9.8 | 0.8 | / | /
CCCC(=O)Nc1nc2ccc(OCC)cc2s1 | -9.7 | i | 1.0 | -6.0 | -0.2 | / | /
CCOc1ccccc1Nc1nnc(SCC(=O)Nc2cccc(S(=O)(=O)NC3=NCCCCC3)c2)s1 | -10.2 | i | -6.6 | -0.1 | 0.1 | / | /
COc1ccc(NC(=O)c2ccc(-c3ccccc3C(F)(F)F)o2)cc1 | -6.0 | i | 2.1 | 2.8 | 10.4* | / | / | MC4R barr ag=1.8;MOR DOR agonist=4.6
CCS(=O)(=O)c1nc(S(=O)(=O)c2ccc(C)cc2)c(N2CCOCC2)s1 | 2.9 | i | 5.7 | -1.3 | 1.3 | / | /
O=C(CCCN1CCOCC1)c1ccc2c(c1)OCCO2 | -3.2 | i | -1.0 | -2.6 | -1.4 | / | /
CC(=O)Nc1cccc(-c2cc(NC(C)=O)c3ncc(-c4ccc(C(C)=O)cc4)n3c2)c1 | -0.1 | i | 2.2 | 33.3* | 9.0* | 3.0 | 15.8
CC(c1ccccc1)n1c(SCC(=O)N2CC(=O)Nc3ccccc32)nc2ccccc2c1=O (centres undefined) | 18.5 | i | 21.6 | 32.7* | -0.8 | 0.0 | 17.6
CN(C(=O)COC(=O)c1cnc(Cl)c(Cl)c1)C1CCCCC1 | -4.4 | i | 5.8 | 39.5* | -3.8 | 21.6* | 39.3*
Cc1ccc(N=Cc2c(O)n(-c3cc(Cl)ccc3N3CCOCC3)c(=O)c3ccccc23)cc1C | -2.3 | i | 9.5 | 1.8 | 0.9 | / | /
COCCNC(=O)c1cccc(NC(=O)C2=C(C)OCCS2)c1 | 1.2 | / | -14.2 | 0.3 | -0.7 | / | /
CC(Cc1ccccc1)NC(=S)CN1CCCC1=S (centres undefined) | -3.7 | i | -7.9 | -6.0 | -2.8 | / | /
O=C1C(=O)N(c2ccccn2)C(c2cccc(F)c2)/C1=C(/O)c1ccccc1 (centres undefined) | -6.9 | i | -0.5 | 29.4* | 1.1 | -1.9 | -23.2
SMILES | Exocytosis inh | Myeloid diff 2 | EBI2 antag | MC4R antag cAMP | MC4R barr agon | cAMP nonselect | MC4R cAMP antag | others
Cc1cc(Br)ccc1SCC(=O)OCC(O)=C(C#N)c1nc2ccccc2[nH]1 | 1.8 | i | 2.2 | 7.2 | 6.3 | / | /
CCOCCCNCc1cc(Cl)cc(Cl)c1OCC | 0.9 | i | 8.1 | 31.4* | 0.3 | 1.4 | 11.8
CN(Cc1c(F)cccc1Cl)C(=O)CCc1c[nH]c2ccccc12 | 23.0 | i | 10.9 | 29.2* | -2.3 | 3.4 | 1.4
CN1CCN(C2CN(CCc3ccccc3)S(=O)(=O)C2)CC1 (centres undefined) | -4.5 | i | -10.4 | / | / | / | /
Cc1nc2c(-c3ccccc3)c(C)nn2c(C)c1CCC(=O)NCc1ccco1 | 4.7 | i | -0.4 | 3.1 | 1.2 | / | /
COc1ccccc1NS(=O)(=O)c1ccc2oc(SC3CCOC3=O)nc2c1 (centres undefined) | -1.8 | i | 0.0 | 43.9* | -2.3 | 35.8* | 66.7*
COc1ccc2[nH]c(C(=O)Nc3ccc(F)cc3Br)cc2c1 | -0.8 | i | -5.7 | 28.6* | 25.5* | 21.3* | 19.8 | MC4R barr ag=0.7;MOR DOR agonist=4.8
COc1ccc(-c2oc3ccc(N4CCOCC4)cc3c2C#CC2(O)CCCCC2)cc1 | -5.5 | i | 33.0 | 33.0* | 18.9* | 5.9 | 19.9 | MC4R barr ag=15.0*;MOR DOR agonist=4.9
Cc1csc(C(C)N(C)C(=O)CCc2nnc(CCc3ccccc3)o2)n1 (centres undefined) | 19.9 | i | 4.2 | 28.7* | 1.2 | 1.7 | 1.3
CCCc1cc(=O)oc2c3c(c4c(c12)OC(C)(C)C=C4)OC(C)C(C)C3O (centres undefined) | 3.9 | i | 5.5 | 29.6* | 0.3 | -1.9 | 1.5
COc1cccc(CN2CCC2(C)C(=O)Nc2cnc3ccccc3c2)c1F (centres undefined) | 11.2 | i | 15.1 | 16.4 | -1.1 | / | /
O=C(CCCNC(=O)c1ccc(Cl)cc1)Nc1nccs1 | -4.5 | i | 1.5 | 6.7 | -2.8 | / | /
Cc1ccc(NC(=O)CCN2C(=O)c3cccc4cccc(c34)C2=O)cc1 | -1.6 | i | -3.1 | 4.9 | 19.3* | / | / | MC4R barr ag=3.2;MOR DOR agonist=8.1
CC(C)CN(C(=O)COC(=O)c1nc(Cl)ccc1Cl)C1CCS(=O)(=O)C1 (centres undefined) | 42.3 | i | -6.0 | 35.6* | 2.1 | 0.0 | -7.0

Source: PubChem (several laboratories)
